Data: ChEMBL document CHEMBL4513216, “Probing the Open Global Health Chemical Diversity Library for Multistage-Active Starting Points for Next-Generation Antimalarials” (ACS Infect Dis, 2020)

Experiment: Toxicity liver stage against HepG2, at 10uM
Type: cell-based
Set-up: test concentration 10 uM, cell line HepG2-A16-CD81EGFP
Conditions: human, HepG2-A16-CD81EGFP cells; read-out: INHIBITION
Procedure, shortened: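 Uninfected HepG2-A16-CD81EGFP cells, 3 × 10^3 per well, 1536-well, plated on prespotted compound at 10 μM final, parasite-free screening media added to match infected plates; puromycin 10 μM positive, DMSO 0.5% negative; run in parallel with 48 h PbLuc assay at 37 °C, 5% CO2; viability by CellTiter-Glo luminescence, normalized to controls.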

SMILES | cytotoxicity at 10 µM
CCOc1ccc(NC(=O)c2cnc(N3CCCC3)nc2C)cc1 | -7.81%
CS(=O)(=O)NCC(Cc1cccc(F)c1)N1CCNC1=O (stereo unspecified) | -2.91%
O=S(=O)(Nc1cnc(N2CCCC2)nc1)c1ccc(F)cc1F | -14.4%
Cn1cnc(S(=O)(=O)NCC2(O)CCc3ccccc3C2)c1 (stereo unspecified) | -4.2%
Cn1cnnc1S(=O)(=O)C1CCN(S(=O)(=O)c2ccccc2F)CC1 | -2.08%
CSCCC(CO)NC(=O)c1sc(-c2ccccc2Cl)nc1C (stereo unspecified) | 1.11%
O=C(Cn1ccc2ccccc21)NCc1ccc(C(=O)O)cc1 | -6.13%
Cc1ccc(Cl)cc1N1CCN(CC(=O)NCc2ccco2)CC1 | 1.67%
COCCCC(=O)NCc1cccc(NC(N)=O)c1 | 0.808%
OCCN(Cc1cccnc1)c1ncc(Br)cn1 | 9.68%
Cc1cc(CNC(=O)CCN2CCN(c3ccccn3)CC2)c(C)o1 | 1.71%
CC(=O)c1ccc(Cl)c(Cl)c1OCC(=O)NC(C)C | -9.66%
Cc1cc(NC(=O)N(C)C2CCCN(c3ccccc3)C2=O)n(C)n1 (stereo unspecified) | 5.42%
Cc1cccc(CCC(=O)Nc2cccnc2N2CCC(O)CC2)c1 | -2.25%
CC(Nc1ccc(CN2CCCC2=O)cc1)C(=O)N(C)CCC#N (stereo unspecified) | 13.7%
Cc1ccc(NCc2ccco2)cc1N1CCOC1=O | -10.6%
CC(C)N(C)CCCNC(=O)c1cnc(-c2ccccc2)nc1 | -6.13%
CC(C)(C)OC(=O)N1CCCC[C@H]1C(=O)NCc1nccs1 | -9.39%
Cc1nc(C)n(C2CCCN(C(=O)CCCn3ccnc3)C2)n1 (stereo unspecified) | 2.24%
CS(=O)(=O)NCc1nnc2n1CCN(Cc1ccc(F)cc1)C2 | -72.7%
O=C(C1CCOC1)N1CCC2(CC1)CN(Cc1nccs1)CCO2 (stereo unspecified) | -75%
Cc1ccc(C(=O)N2CCN(C)C3(CCC(=O)N(C)CC3)C2)c(F)c1 (stereo unspecified) | -1.68%
CCCN(Cc1cccnc1)C(=O)C1CCS(=O)(=O)CC1 | -9.03%

SMILES | cytotoxicity at 10 µM
CCc1nnc(NC(=O)c2ccc(C3CCCN3CC(C)C)s2)s1 (stereo unspecified) | 2.14%
Cc1nc(NC(=O)NC2CC(=O)N(C(C)C)C2)nn1C(C)C (stereo unspecified) | -1.55%
CC(=O)N1CCN(Cc2ccc3c(c2)OCCO3)CC(O)C1 (stereo unspecified) | 4.14%
Cc1cnccc1NCCNC(=O)[C@H]1CNC[C@H](C(=O)N2CCCC2)C1 | -124%
COc1ccc(-c2noc(Cn3cc(C)cn3)n2)c(OC)c1OC | -8.42%
COc1ccc2c(c1)CC(NCCCn1nc(C)nc1C)CC2 (stereo unspecified) | -3.27%
OCC1(O)CCCN(Cc2ccc(-c3cc[nH]n3)s2)CC1 (stereo unspecified) | -141%
CN(C)c1nccnc1N1CC[C@@]2(O)CCNC[C@H]2C1 | 7.12%
OC1COCCN(Cc2cccc(N3CCOCC3)c2)C1 (stereo unspecified) | -12.6%
Cc1cc(N2CCC3(CCC(=O)N(CCCO)C3)CC2)nc(N(C)C)n1 | -0.116%
CCNc1ncc(C(=O)N(C)C(C)c2ccc3c(c2)OCCO3)cn1 (stereo unspecified) | -0.75%
O=C(O)c1cc(-c2cccs2)nc2c(Br)cnn12 | -9.24%
Cc1ccc(=O)n(CC2(O)CCN(Cc3cnc(C)nc3)CC2)n1 | 4.3%
Cc1cc(C)n(C2CCCN(C(=O)c3ccc4c(c3)COC4)C2)n1 (stereo unspecified) | -6.1%
CCc1noc(CN2CCN(CCO)CC2)n1 | -6.13%
CCOc1ccccc1C1CCCN1 (stereo unspecified) | -14.1%
CNC(=O)CN1CCOCC12CCN(C(=O)c1ccc(C)cc1)CC2 | -87.6%
Cn1nnc2c1CCN(Cc1nccs1)C2COCc1ccccc1 (stereo unspecified) | -2.01%
c1cc(CN2C[C@@H]3OCCN(CCN4CCCC4)[C@@H]3C2)co1 | 6.13%
CN(C)[C@@H]1CCN(C(=O)Cc2ccc(F)cc2)[C@H]1Cc1ccncc1 | -84.7%
COCC1CN(C(=O)Cc2ccccn2)Cc2c1cnn2CC1CC1 (stereo unspecified) | -69.1%
CN(C)CCN1CCO[C@@H]2CN(C(=O)c3cccs3)CC[C@@H]2C1 | 1.34%
Cc1nc(CN2CCc3ncnc(C4CC4)c3CC2)cs1 | -81.9%
